Compound activity as filed in PubChem BioAssay.
A selection: hits, their analogues and other compounds. The true share with any hit is near 3.2%.
DAX1 inh-1 = inhibitors of DAX1 repression of SF-1 activated StAR promoter | HEK293T StAR-luciferase reporter, SF-1/DAX-1 repression relief | 370,000 compounds, 1.1% hits | inhibition, % at 6.8 µM;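 active means inhibition above the mean over all tested compounds plus 3 SD, cut at about 3.6% in these data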;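 further: 0% = DAX-1 cells with DMSO and 100% = cells lacking DAX-1 with DMSO; higher inhibition means more luminescence from relief of DAX-1 repression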
SMARCA2 activ = activators of SMARCA2 function; 370,000 compounds, 1% hits; MG213 cells, MMTV-luciferase reporter, dexamethasone, overnight; activation, % at 9.1 µM; AID 652017; in the data active means activation above about 7.8%;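 further: 0% = vehicle wells and 100% = reference activator wells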
NR2E3 ag-1 = NR2E3 (human) agonism; Q9Y5X4; GST-NR2E3/biotin-RetCOR TR-FRET, 1536-well; inhibition of corepressor binding, % at 4.78 µM; 320,000 compounds, 0.12% hits; AID 2300;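 active means percent inhibition above the cutoff of mean plus 3 SD of all tested compounds, set per screening campaign, cut at about 20% in these data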;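 further: 0% = DMSO wells and 100% = biotin wells as full block of FRET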
Target sequence (Q9Y5X4 whole entry, looked up): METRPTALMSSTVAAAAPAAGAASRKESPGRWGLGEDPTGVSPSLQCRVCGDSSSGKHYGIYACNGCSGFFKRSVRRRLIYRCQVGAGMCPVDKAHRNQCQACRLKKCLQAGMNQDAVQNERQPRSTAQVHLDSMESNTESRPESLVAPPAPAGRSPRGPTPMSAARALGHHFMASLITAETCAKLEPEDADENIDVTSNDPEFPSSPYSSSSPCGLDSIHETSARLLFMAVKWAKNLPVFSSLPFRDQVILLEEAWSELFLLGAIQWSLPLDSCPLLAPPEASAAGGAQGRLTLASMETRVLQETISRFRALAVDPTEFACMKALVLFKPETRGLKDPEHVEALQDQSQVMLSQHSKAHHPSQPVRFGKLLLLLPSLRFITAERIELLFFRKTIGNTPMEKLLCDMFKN
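Material: NR2E3–RetCOR corepressor complex | Quantity: 1.35 nM GST-tagged NR2E3 final | Schedule: 5 h at 4 °C | Replication: Singlicate compound wells | Reagent: RetCOR corepressor, biotinylated, 7 nM | Controls: Biotin wells as high control, 0.6% DMSO wells as low control | Signal: TR-FRET, Eu(K)-anti-GST donor, streptavidin-D2 acceptor, ex 340, em 617/671 nm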
NR2E3 ag-2 = activates human NR2E3 receptor; Q9Y5X4; inhibition of corepressor binding, % at 3.98 µM; 360,000 compounds, 0.35% hits; CHO-S Gal4-NCOR/VP16-NR2E3 two-hybrid, luciferase; AID 602229;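 active means inhibition above the mean of all tested compounds plus 3 SD, cut at about 70% in these data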;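 further: 0% = DMSO with NR2E3 transfected cells and 100% = cells lacking NR2E3 construct; higher means lower luciferase signal from less NR2E3 corepressor binding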
JMJD2C inh = blocks human GASC-1 demethylase activity; 330,000 compounds, 0.069% hits; inhibition, % at 2.35 µM; Q9H3R0; GST-JMJD2C(1-420) H3K9me3 demethylation, DELFIA europium; AID 2099;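 active means more than half of a compound's replicate wells show inhibition beyond 50%, single wells judged on their own value; inconclusive means some, but no more than half, of replicates pass 50% inhibition; inactive means no replicate passes 50% inhibition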;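 further: signal counts dimethyl H3K9 product captured on neutravidin plate; 0% = median of DMSO wells and 100% = 0.3 times that DMSO median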
DAX1 inh-2 = inhibits human nuclear receptor DAX1; AID 504766; inhibition, % at 6.75 µM; 340,000 compounds, 0.99% hits; HEK293 Gal4-DAX1 luciferase reporter, luminescence; P51843;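 active means inhibition above the mean over all tested compounds plus 3 SD, cut at about 4.2% in these data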;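 further: 0% = DAX1-transfected cells with DMSO and 100% = empty-vector control cells with DMSO; inhibition shows as a rise in luminescence from relieved DAX1 repression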
Target sequence (P51843 207-470 limits assumed): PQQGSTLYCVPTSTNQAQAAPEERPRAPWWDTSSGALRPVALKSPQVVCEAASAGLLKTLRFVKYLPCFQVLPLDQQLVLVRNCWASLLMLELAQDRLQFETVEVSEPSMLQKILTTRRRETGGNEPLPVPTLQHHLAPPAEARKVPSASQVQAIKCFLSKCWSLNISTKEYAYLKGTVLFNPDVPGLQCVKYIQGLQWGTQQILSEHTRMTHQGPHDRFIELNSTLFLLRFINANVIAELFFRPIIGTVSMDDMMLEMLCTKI
DAX1 inh confirm = confirmation of human DAX1 (NR0B1) inhibitors | shares compounds with DAX1 inh-1 | HEK293T StAR-promoter luciferase reporter, SF-1/DAX-1 repression | inhibition, % at 6.8 µM | 2,400 compounds, 87% hits | AID 652134;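 active means inhibition above the average of every tested compound plus 3 SD, cut at about 3.8% in these data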;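 further: 0% = DAX-1 cells with DMSO and 100% = no DAX-1 control cells with DMSO; active compounds raise luminescence by relieving repression of the StAR reporter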
SF1 mutant ctr = nonselective inhibitor or artifact in SF-1 mutant DAX1 counter-screen | shares compounds with DAX1 inh-1 | HEK293 StAR-luciferase, SF-1 AF2 mutant, luminescence | inhibition, % at 6.8 µM | 2,400 compounds, 78% hits | AID 652136;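 active means inhibition above the mean of all tested compounds plus 3 SD, cut at about 3% in these data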;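 further: 0% = DAX-1 transfected cells with DMSO and 100% = cells without DAX-1 with DMSO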
Numbers without * were called inactive; i = inactive; u = inconclusive; x = not tested or not shown.

SMILES	DAX1 inh-1	SMARCA2 activ	NR2E3 ag-1	NR2E3 ag-2	JMJD2C inh	DAX1 inh-2	DAX1 inh confirm	SF1 mutant ctr
COc1ccc(/C=N\NC(=O)c2sccc2C)cc1Cn1nc(C)cc1C	9.9*	5.8	-1.8	-59.5	21.5	2.5	0.8	-3.9
COc1ccc(/C=N/N=C(\N)c2nonc2N)cc1	8.7*	4.0	x	-104.8	28.4	-2.0	14.4*	5.9*
Cc1ccc(CSc2nc3ccncc3[nH]2)cc1	12.6*	-0.1	0.1	-159.3	-12.4	-4.0	16.3*	9.6*
Cc1ccc2nc(-c3sc4nc(C)ccc4c3N)[nH]c2c1	5.8*	4.8	2.3	-132.8	4.1	-2.4	18.9*	13.1*
Cc1ccc(S(=O)(=O)N2CCN(C)CC2c2ccccc2)cc1 (stereo not drawn)	-0.3	-1.7	2.2	-8.9	x	-0.8	x	x
COc1ccc(-c2oc3cc(O)c(OC)c(O)c3c(=O)c2OC)cc1O	7.9*	-1.2	x	-11.6	x	-1.0	15.6*	-8.8
Cn1c(=O)c2[nH]c(SCCN)nc2n(C)c1=S	-1.3	-1.7	x	-41.8	x	-0.1	x	x
Fc1ccc(-c2nc3n(n2)Cc2ccccc2-3)cc1	5.5*	7.2	7.9	-146.0	-0.9	0.2	14.4*	8.6*
CCOc1ccc(-c2nnc(-c3cccs3)o2)cc1	4.9*	3.4	-0.9	-164.9	u	0.5	13.4*	4.6*
Clc1ccc(OCc2cc(-c3ccccc3)no2)c(Cl)c1	7.5*	7.5	2.6	-120.1	3.0	-0.7	9.3*	1.2
CCc1ccc(-c2cc(N)n(-c3ccccc3)n2)cc1	7.3*	5.9	x	-135.2	19.4	5.5*	12.1*	7.2*
Clc1ccc(Cl)c2sc(N3CCOCC3)nc12	0.1	-1.6	3.4	-65.1	-4.7	-1.9	x	x
NC(=O)C1CCN(C(=O)c2cc3c(s2)CCCC3)CC1	5.7*	-2.0	0.2	-150.9	0.1	1.7	4.9*	2.4
CC(C)c1ccc2nc(N)sc2c1	5.9*	3.6	0.8	-116.2	-0.1	2.6	11.0*	6.6*
COc1ccc(C(=O)N/N=C(\C)c2ccc3c(c2)C2C=CCC2C(c2ccccc2)N3)cc1 (stereo not drawn)	x	x	-4.5	-26.9	9.6	-1.2	x	x
COc1cccc(CNC(=O)C2CCN(S(=O)(=O)c3ccc(F)cc3)CC2)c1	-0.3	0.0	x	20.6	2.2	0.6	x	x
Fc1cccc(Cc2noc(CN3CCCCC3CCc3ccccn3)n2)c1 (stereo not drawn)	0.9	1.1	1.6	-18.5	-12.3	-1.8	x	x
O=C(Nc1ccc2ccccc2c1)c1ccccc1Cl	13.0*	3.5	x	-134.1	x	2.3	16.9*	9.2*
Clc1ccc(Cn2ncc3c(N4CCCCC4)ncnc32)cc1	-0.7	-1.0	-2.2	-3.6	1.6	0.2	x	x
O=c1[nH]c(=O)n([C@H]2C[C@H](O)[C@@H](CO)O2)cc1Br	13.3*	2.8	-2.8	-12.8	6.6	0.6	14.0*	5.5*
COc1ccc2c(c1)CCC/C2=N\NC(=O)c1ccoc1C	4.6*	3.7	1.2	-133.7	6.1	3.1	5.0*	1.3
O=C(Nc1ccc2c(c1)nc1n2CCSC1)c1ccccc1	5.9*	4.0	-0.1	-132.1	-2.3	-0.9	12.6*	8.6*
COC(=O)[C@]12C[C@H](CC(=O)NCCC(C)C)C(=O)N(CCc3ccc(OC)c(OC)c3)C1=C[C@H](COCc1ccccc1)O[C@@H]2C	-0.1	-2.3	x	x	x	x	x	x
COC(=O)c1cc(S(=O)(=O)N2CCOCC2)c(Cl)cc1N1CCOCC1	0.1	-3.2	0.8	-6.9	-0.5	2.4	x	x
C/C(=N/NC(=O)c1cccs1)c1cccc(N)c1	5.8*	2.6	-1.2	-105.5	7.8	6.0*	5.5*	2.4
SMILES	DAX1 inh-1	SMARCA2 activ	NR2E3 ag-1	NR2E3 ag-2	JMJD2C inh	DAX1 inh-2	DAX1 inh confirm	SF1 mutant ctr
Cc1cc(NS(=O)(=O)c2ccc(NC(=O)/C=C/c3ccccc3)cc2)nc(C)n1	1.4	1.6	x	4.2	1.2	0.8	x	x
Cc1ccc(C(=O)CSc2cc(C)[nH]c(=O)n2)cc1	11.8*	5.2	3.0	-192.8	-0.2	5.0*	11.4*	8.3*
c1cc2cc(CNc3nc(NCC4CC4)nc4ccsc34)ccc2o1	-1.6	-3.2	x	15.6	x	x	x	x
COc1ccc(OC)c(CN2C(=O)c3ccnn3CC2(C)c2nnnn2C2CCCC2)c1 (stereo not drawn)	0.6	-0.8	x	x	x	x	x	x
O=C(Nc1cccc(F)c1)c1ccc(-c2ccccc2C(F)(F)F)o1	-0.3	0.9	x	x	x	x	x	x
O=C(c1ccccc1)c1ccccn1	-0.4	2.9	-0.4	-11.2	0.6	0.2	x	x
O=C1/C(=C\c2ccncc2)CCc2ccccc21	-0.4	0.6	-0.9	0.9	13.2	-0.3	x	x
COC(=O)c1ccc(NC(=O)Nc2ccccc2F)cc1	3.3	0.9	1.8	-91.8	-1.5	0.2	x	x
Cc1cc(/C=C2\SC(=S)NC2=O)cc(C)c1O	0.8	3.0	-0.9	-60.0	-6.2	1.4	x	x
Cc1cc(NCc2ccccn2)n2ncc(-c3ccc(Cl)cc3)c2n1	1.0	2.8	-3.6	-128.8	2.3	x	x	x
Cc1ccc(Cl)cc1NC(=O)CCC(=O)Nc1cc(Cl)ccc1C	0.5	4.3	-3.3	-2.7	-7.0	-0.4	x	x
COc1cccc(NC(=O)[C@H](NC(=O)[C@@H]2Cc3ccccc3CN2)c2ccccc2)c1	4.9*	4.0	-5.0	-49.0	-25.6	-0.1	4.1*	2.8
O=C(COc1ccc2ccccc2c1Br)Nc1cccnc1	5.1*	4.0	8.1	15.1	-0.5	0.4	4.2*	1.6
CN1C(=O)C[C@@](C#N)(C(=O)N2CCOCC2)[C@H]1c1ccccc1	0.7	-0.9	x	x	x	x	x	x
Cc1cc(NC(=O)CSc2ccc(-c3ccc(Br)cc3)nn2)no1	5.3*	4.3	-1.7	-34.9	16.5	0.9	-0.2	-0.5
Cc1cc(C(=O)Nc2ccc(Cl)c(Cl)c2)n(-c2ccccc2)n1	-0.9	-1.2	x	x	x	x	x	x
O=C(Nc1ccccc1F)c1ccc2sc([C@H]3C[C@H](O)[C@@H](CO)O3)nc2c1	2.5	-2.9	x	-76.5	x	x	x	x
Cc1[nH]nc2c1C(c1ccoc1)C(C#N)=C(N)O2 (stereo not drawn)	-0.4	-2.3	-6.7	-20.1	-14.4	0.7	x	x
N#CCC(=O)Nc1nc(-c2ccc3c(c2)OCCO3)cs1	1.4	4.3	0.1	-48.5	6.7	1.7	x	x
COC(=O)C1CN(Cc2ccccc2)CCS(=O)(=O)N1Cc1ccc(OC)cc1 (stereo not drawn)	-0.8	0.6	x	x	x	x	x	x
